In ChEMBL document CHEMBL3352533, “Multi-dimensional target profiling of N,4-diaryl-1,3-thiazole-2-amines as potent inhibitors of eicosanoid metabolism” (Eur J Med Chem, 2014):

Tests used:
[1] = target: T1, Polyunsaturated fatty acid lipoxygenase ALOX15 (Homo sapiens) (UniProt P16050); test: Inhibition of 15-LO1-mediated 15-HPETE formation in human eosinophil using arachidonic acid as substrate assessed as residual activity at 50 uM preincubated for 15 mins before substrate addition measured after 10 mins
T1 sequence (whole entry): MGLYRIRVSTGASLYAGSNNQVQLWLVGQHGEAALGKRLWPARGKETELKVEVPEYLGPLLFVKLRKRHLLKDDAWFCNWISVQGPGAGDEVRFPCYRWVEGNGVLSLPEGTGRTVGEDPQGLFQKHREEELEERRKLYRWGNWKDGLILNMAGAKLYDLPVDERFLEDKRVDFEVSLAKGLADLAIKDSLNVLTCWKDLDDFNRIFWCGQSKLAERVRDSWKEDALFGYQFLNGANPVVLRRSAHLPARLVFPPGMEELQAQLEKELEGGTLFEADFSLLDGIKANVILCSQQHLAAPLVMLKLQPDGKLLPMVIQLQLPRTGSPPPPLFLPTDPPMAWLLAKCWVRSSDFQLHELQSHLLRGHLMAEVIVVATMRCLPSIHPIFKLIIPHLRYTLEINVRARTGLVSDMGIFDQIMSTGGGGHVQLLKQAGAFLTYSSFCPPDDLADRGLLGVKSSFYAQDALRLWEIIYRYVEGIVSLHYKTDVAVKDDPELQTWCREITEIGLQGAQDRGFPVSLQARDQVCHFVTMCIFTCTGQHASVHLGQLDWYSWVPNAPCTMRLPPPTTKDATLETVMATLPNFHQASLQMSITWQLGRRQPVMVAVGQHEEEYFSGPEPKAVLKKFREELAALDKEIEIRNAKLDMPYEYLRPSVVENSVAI
Outline: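 Freshly isolated human PMNL (5 × 10^6/ml PBS-glucose, 1 mM CaCl2), with 15-LO1 from contaminating eosinophils, preincubated with compound 15 min at 37 °C; stimulated with 2.5 µM A23187 plus 20 µM AA for 10 min at 37 °C, methanol stop. 15-H(P)ETE peak quantified by HPLC as percent of DMSO control; n ≥ 3, mean ± S.E.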

[2] = target: T2, Prostaglandin G/H synthase 2 (Homo sapiens) (UniProt P35354); test: Inhibition of COX2-mediated PGE2 formation in IL1beta/TNFalpha-stimulated human HeLa cells using arachidonic acid as substrate assessed as residual activity at 50 uM measured after 30 mins by ELISA; assay type: cell-based
T2 sequence (whole entry): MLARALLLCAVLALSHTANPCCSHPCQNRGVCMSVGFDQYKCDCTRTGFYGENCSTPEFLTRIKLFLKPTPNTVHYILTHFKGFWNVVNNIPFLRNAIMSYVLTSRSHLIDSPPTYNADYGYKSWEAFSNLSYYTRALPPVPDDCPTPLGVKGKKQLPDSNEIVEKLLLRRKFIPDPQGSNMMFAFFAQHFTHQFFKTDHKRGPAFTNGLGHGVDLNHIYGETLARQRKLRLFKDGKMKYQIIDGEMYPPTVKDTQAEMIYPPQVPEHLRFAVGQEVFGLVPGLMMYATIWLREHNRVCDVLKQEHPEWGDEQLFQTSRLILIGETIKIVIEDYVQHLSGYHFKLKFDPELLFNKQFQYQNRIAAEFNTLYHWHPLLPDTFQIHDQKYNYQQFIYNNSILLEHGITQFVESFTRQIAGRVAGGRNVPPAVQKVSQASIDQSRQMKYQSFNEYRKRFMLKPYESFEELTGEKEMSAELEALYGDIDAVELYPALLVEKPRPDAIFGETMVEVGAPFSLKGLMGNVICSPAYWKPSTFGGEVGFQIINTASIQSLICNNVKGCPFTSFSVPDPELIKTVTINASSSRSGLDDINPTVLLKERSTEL
Outline: (§1)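 HeLa cells (3 × 10^4/well) grown 24 h, then induced with 1 ng/ml IL1β and 5 ng/ml TNFα for 24 h; washed three times with PBS containing fatty-acid-free BSA 1 mg/ml. Medium with cytokines plus compound or DMSO for 30 min, stopped on ice; supernatant PGE2 by ELISA, percent of DMSO control. Three experiments, mean ± S.E.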

[3] = target: T3, Polyunsaturated fatty acid lipoxygenase ALOX12 (Homo sapiens) (UniProt P18054); test: Inhibition of 12-LO-mediated 12-HPETE formation in human platelets using arachidonic acid as substrate assessed as residual activity at 50 uM preincubated for 15 mins before substrate addition measured after 10 mins
T3 sequence (whole entry): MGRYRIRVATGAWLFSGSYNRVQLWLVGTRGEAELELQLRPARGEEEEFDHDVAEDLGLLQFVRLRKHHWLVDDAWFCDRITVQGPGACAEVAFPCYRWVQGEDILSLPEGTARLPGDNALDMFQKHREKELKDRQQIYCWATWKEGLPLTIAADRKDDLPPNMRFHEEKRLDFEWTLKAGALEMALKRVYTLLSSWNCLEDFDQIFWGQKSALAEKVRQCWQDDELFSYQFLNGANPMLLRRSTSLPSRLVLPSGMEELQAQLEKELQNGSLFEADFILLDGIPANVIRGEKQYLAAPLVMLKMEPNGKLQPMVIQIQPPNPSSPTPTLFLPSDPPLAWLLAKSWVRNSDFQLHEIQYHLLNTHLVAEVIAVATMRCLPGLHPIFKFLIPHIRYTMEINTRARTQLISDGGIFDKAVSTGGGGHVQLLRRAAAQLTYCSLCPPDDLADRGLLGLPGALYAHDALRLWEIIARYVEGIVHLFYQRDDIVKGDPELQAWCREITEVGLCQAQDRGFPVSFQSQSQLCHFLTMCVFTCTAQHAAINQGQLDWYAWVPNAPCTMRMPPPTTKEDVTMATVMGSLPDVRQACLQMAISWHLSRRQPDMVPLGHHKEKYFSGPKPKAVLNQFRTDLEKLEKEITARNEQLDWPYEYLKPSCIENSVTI
Outline: (§2)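 Freshly isolated human platelets (10^8 in 1 ml PBS pH 7.4 with 1 mg/ml glucose and 1 mM CaCl2) preincubated with compound or DMSO 15 min at 37 °C, then 10 µM AA added; 10 min at 37 °C, stopped with ice-cold methanol. HPLC: 12-H(P)ETE for 12-LO, 12-HHT for COX-1; percent of DMSO control, n ≥ 3, mean ± S.E.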

[4] = Cytotoxicity against human U937 cells at 30 uM after 48 hrs by LDH assay; assay type: cell-based; details: u-937, 48 h
Outline: (§3)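 U937 cells (DSMZ; RPMI, 10% FCS, 37 °C, 5% CO2) seeded at 1.5 × 10^4 cells/well, exposed to test agent or DMSO vehicle for 48 h. Supernatant collected after centrifugation; LDH release quantified by kit, expressed relative to detergent-lysed maximum (100%). Three experiments, mean ± S.E.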

[5] = target: Prostaglandin G/H synthase 1 (Homo sapiens) (UniProt P23219); test: Inhibition of COX1 in human platelets using arachidonic acid as substrate assessed as residual activity at 50 uM preincubated for 15 mins before substrate addition measured after 10 mins; outline: as §2
Chain of Prostaglandin G/H synthase 1 (Homo sapiens) (P23219 whole entry): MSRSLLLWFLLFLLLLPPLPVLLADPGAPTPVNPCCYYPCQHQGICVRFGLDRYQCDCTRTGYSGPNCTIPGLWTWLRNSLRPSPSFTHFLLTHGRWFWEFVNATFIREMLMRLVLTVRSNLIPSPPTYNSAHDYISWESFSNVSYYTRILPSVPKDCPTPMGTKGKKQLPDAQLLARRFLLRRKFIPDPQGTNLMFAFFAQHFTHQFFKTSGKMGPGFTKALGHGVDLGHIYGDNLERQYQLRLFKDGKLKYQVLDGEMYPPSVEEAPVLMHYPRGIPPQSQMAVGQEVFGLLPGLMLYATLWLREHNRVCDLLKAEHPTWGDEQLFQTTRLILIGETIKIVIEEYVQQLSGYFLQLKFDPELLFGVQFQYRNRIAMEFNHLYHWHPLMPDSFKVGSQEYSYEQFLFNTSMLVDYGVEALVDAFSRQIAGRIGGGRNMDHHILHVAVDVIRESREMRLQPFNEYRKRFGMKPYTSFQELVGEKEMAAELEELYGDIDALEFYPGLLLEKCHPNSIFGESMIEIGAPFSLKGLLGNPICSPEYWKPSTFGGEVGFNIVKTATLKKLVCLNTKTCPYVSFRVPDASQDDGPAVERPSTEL

[6] = target: Prostaglandin G/H synthase 1 (Homo sapiens) (UniProt P23219); test: Inhibition of COX1 in human platelets using arachidonic acid as substrate assessed as residual activity at 10 uM preincubated for 15 mins before substrate addition measured after 10 mins; outline: as §2
[7] = target: T2, Prostaglandin G/H synthase 2 (Homo sapiens); test: Inhibition of COX2-mediated PGE2 formation in IL1beta/TNFalpha-stimulated human HeLa cells using arachidonic acid as substrate assessed as residual activity at 10 uM measured after 30 mins by ELISA; assay type: cell-based; outline: as §1
[8] = Cytotoxicity against human U937 cells at 100 uM after 48 hrs by LDH assay; assay type: cell-based; details: u-937, 48 h; outline: as §3

SMILES	Activity [1] [%]	Activity [2] [%]	Activity [3] [%]	Activity [4] [%]	Activity [5] [%]	Activity [6] [%]	Activity [7] [%]	Activity [8] [%]
Cc1ccc(-c2csc(Nc3ccc(O)cc3)n2)cc1	44.6	3.4	> 70	14	18.5			
COc1ccccc1Nc1nc(-c2ccc(Cl)cc2)cs1	> 70	5.3	> 70		55.8			
Oc1ccc(-c2csc(Nc3ccc(Cl)cc3)n2)cc1	43.1	2.1	> 70	1.4	3.5			
FC(F)(F)c1ccc(Nc2nc(-c3ccc(Cl)cc3)cs2)cc1	> 70	> 70	> 70		2.7			
Nc1ccc(-c2csc(Nc3ccc(O)cc3)n2)cc1	> 70	3.3	> 70		26.7			
Oc1ccccc1Nc1nc(-c2ccc(Cl)cc2)cs1	> 70		> 70	0.9		67.4	9.1	
OC(c1ccc(Nc2nc(-c3ccc(Cl)cc3)cs2)cc1)(C(F)(F)F)C(F)(F)F	> 70	42.9	> 70	21.7	2.6			
COc1ccc(Nc2nc(-c3ccc(Cl)cc3)cs2)cc1	> 70	3.7	> 70	1.6	25.6			
Clc1ccc(-c2csc(Nc3ccccc3)n2)cc1	> 70	5	> 70		7.7			
Oc1ccc(Nc2nc(-c3ccc(Cl)cc3)cs2)cc1	> 70	4.1	> 70	17.5	28.6			
CC(c1cc2ccccc2s1)N(O)C(N)=O (stereo not given) [ZILEUTON]								1.5
COc1ccc(Nc2nc(-c3ccc(Cl)cc3)cs2)c(OC)c1	> 70	18.4	> 70		> 70			
Clc1ccc(-c2csc(Nc3ccc4c(c3)OCCO4)n2)cc1	> 70	5.5	> 70		6			
CC(=O)c1cccc(Nc2nc(-c3ccc(Cl)cc3)cs2)c1	> 70	59.9	> 70		38.7			
Oc1ccc(Nc2nc(-c3ccc(Cl)c(Cl)c3)cs2)cc1	> 70		32.6			69.4	15.1	
Oc1cccc(Nc2nc(-c3ccccc3)cs2)c1	> 70	2.4	> 70		4.1			

SMILES	Activity [1] [%]	Activity [2] [%]	Activity [3] [%]	Activity [4] [%]	Activity [5] [%]	Activity [6] [%]	Activity [7] [%]	Activity [8] [%]
Oc1ccc(-c2csc(Nc3ccc(F)cc3)n2)cc1	53.7	2.1	4.2		2.1			
O=S(=O)(c1ccc(-c2csc(Nc3ccc(Cl)cc3)n2)cc1)N1CCOCC1	41.3	39.1	> 70		> 70			
Clc1ccc(-c2csc(Nc3ccc4c(c3)OCO4)n2)cc1	> 70	3.8	> 70		3.2			
Oc1ccc(Nc2nc(-c3ccccc3)cs2)cc1	13	3.1	34.9	5.5	16.2			
FC(F)(F)Oc1ccc(Nc2nc(-c3ccc(Cl)cc3)cs2)cc1	> 70	17.8	> 70		1.1			
CCCCCC(O)c1cccc(OCc2ccc3ccccc3n2)c1 (stereo not given) [REV-5901]								28.3
Clc1ccc(-c2csc(Nc3cc(Cl)cc(Cl)c3)n2)cc1	> 70	30.9	> 70		2.3			
Oc1cccc(Nc2nc(-c3ccc(Cl)cc3)cs2)c1	57	2.7	> 70		19.5			
CC(=O)c1ccc(Nc2nc(-c3ccc(F)cc3)cs2)cc1	> 70	9.1	> 70		56.1			
COc1ccc(-c2csc(Nc3ccccc3)n2)cc1	50.3	2.3	> 70		2			
FC(F)(F)c1cc(Nc2nc(-c3ccc(Cl)cc3)cs2)cc(C(F)(F)F)c1	> 70	45.1	> 70	18.2	13.7			
Clc1ccc(-c2csc(Nc3ccc(N4CCOCC4)cc3)n2)cc1	> 70	> 70	> 70		> 70			
CCOc1ccc(-c2csc(Nc3ccc(O)cc3)n2)cc1	> 70	2.1	> 70		16.6			
COc1ccc(Nc2nc(-c3ccc(Cl)cc3)cs2)cc1OC	> 70	8.6	> 70					
COc1ccc(Nc2nc(-c3ccccc3)cs2)cc1	> 70	3.2	> 70		2.3			
